≈ marks a conversion by molar mass, not a printed value. Calls of active or inactive are those of the source. The calls are words filed in the database; no cut-off is given here.
Key:
CCRF-CEM = assay: In vitro inhibition of CCRF-CEM cell proliferation; type: functional, cell-based; details: Homo sapiens
Method in brief: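 Human leukaemia CCRF-CEM cells were grown in RPMI 1640 with 10% dialysed FBS, 16 mM HEPES and 8 mM MOPS, at 4.8 × 10^4 cells per well, in duplicate with several concentrations. Compounds came from a 4 mg/mL Me2SO (or ethanol) stock. After 72 h of continuous exposure (5% CO2), cells were counted on a Coulter counter. IC50 was read from dose–response curves against untreated controls.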

X5563 [1] = assay: Compound was tested in vivo for inhibition of tumor growth of X5,563 myeloma at dose of 17 mg/kg; Number of toxic deaths over total number of mice per group (T/C), 3/10; type: functional; details: Mus musculus
X5563 [2] = assay: Compound was tested in vivo for inhibition of tumor growth of X5,563 myeloma at dose of 35 mg/kg; Number of toxic deaths over total number of mice per group (T/C), 4/10; type: functional; details: Mus musculus
X5563 [3] = assay: Compound was tested in vivo for inhibition of tumor growth of X5,563 myeloma at dose of 25 mg/kg; Number of toxic deaths over total number of mice per group (T/C), 2/10; type: functional; details: Mus musculus
X5563 [4] = assay: Compound was tested in vivo for inhibition of tumor growth of X5,563 myeloma at dose of 70 mg/kg; Number of toxic deaths over total number of mice per group (T/C), 2/10; type: functional; details: Mus musculus
Mus musculus [5] = species on record: Mus musculus; assay: Compound was evaluated for the induction of cytotoxic macrophages at concentration of 0.1 ug/mL; type: functional
Method in brief: (§1)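 Peptone-elicited peritoneal macrophages were taken from C3Heb/FeJ mice (6–8 weeks) 3 days after ip peptone broth. About 4 × 10^5 cells per well were made adherent (90 min) and washed. Compound (3 mg/mL Me2SO stock, diluted in RPMI-1640 + 20% FCS) was added with 4 × 10^4 P815 mastocytoma cells, about 10:1 macrophage:target, at 37 °C, 5% CO2. After 48 h, nonadherent cells were counted by trypan blue. % cytotoxicity = (A−B)/A × 100, corrected for direct drug toxicity on targets. Mean of three experiments.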

X5563 [6] = assay: Compound was tested in vivo for inhibition of tumor growth of X5,563 myeloma at dose of 17 mg/kg; Number of toxic deaths over total number of mice per group (T/C), 0/10; type: functional; details: Mus musculus
X5563 [7] = assay: Compound was tested in vivo for inhibition of tumor growth of X5,563 myeloma at dose of 35 mg/kg; Number of toxic deaths over total number of mice per group (T/C), 0/9; type: functional; details: Mus musculus
X5563 [8] = assay: Compound was tested in vivo for inhibition of tumor growth of X5,563 myeloma at dose of 25 mg/kg; Number of toxic deaths over total number of mice per group (T/C), 0/9; type: functional; details: Mus musculus
Mus musculus [9] = species on record: Mus musculus; assay: Compound was evaluated for the induction of cytotoxic macrophages at concentration of 0.01 ug/mL; type: functional; method in brief: as §1
Mus musculus [10] = species on record: Mus musculus; assay: Compound was evaluated for the induction of cytotoxic macrophages at concentration of 1 ug/mL; type: functional; method in brief: as §1
X5563 [11] = assay: Compound was tested in vivo for inhibition of tumor growth of X5,563 myeloma at dose of 25 mg/kg; Number of toxic deaths over total number of mice per group (T/C), 0/10; type: functional; details: Mus musculus
X5563 [12] = assay: Compound was tested in vivo for inhibition of tumor growth of X5,563 myeloma at dose of 35 mg/kg; Number of toxic deaths over total number of mice per group (T/C), 2/9; type: functional; details: Mus musculus
X5563 [13] = assay: Compound was tested in vivo for inhibition of tumor growth of X5,563 myeloma at dose of 17 mg/kg; Number of toxic deaths over total number of mice per group (T/C), 1/10; type: functional; details: Mus musculus
[14] = Compound was tested in vivo for inhibition of tumor growth of X5,563 myeloma at dose of 35 mg/kg; Number of toxic deaths over total number of mice per group (T/C), 3/10; type: functional; details: Mus musculus, X5563
X5563 [15] = assay: Compound was tested in vivo for inhibition of tumor growth of X5,563 myeloma at dose of 50 mg/kg; Number of toxic deaths over total number of mice per group (T/C), 9/10; type: functional; details: Mus musculus
X5563 [16] = assay: Compound was tested in vivo for inhibition of tumor growth of X5,563 myeloma at dose of 25 mg/kg; Number of toxic deaths over total number of mice per group (T/C), 1/10; type: functional; details: Mus musculus
M-5 = assay: Compound was evaluated for the antitumor activity against M-5 ovarian carcinoma for ip administration and daily x 10; % day delay schedule.; type: functional, Mus musculus
C6 = assay: Compound was evaluated for the antitumor activity against C-6 colon for ip administration and daily x 10; 5-day delay schedule; Number of toxic deaths over total number of mice per group (T/C), 1/10 at dose of 17 mg/kg; type: functional; details: Mus musculus, 120 h, route intraperitoneal
C3H = assay: Compound was evaluated for the antitumor activity against C3H mammary carcinoma for ip administration and daily x 10 schedule; Number of toxic deaths over total number of mice per group (T/C), 1/10 at dose of 25 mg/kg; type: functional; details: Mus musculus, route intraperitoneal
AC755 = assay: Compound was evaluated for the antitumor activity against AC755 breast carcinoma for ip administration and daily x 10 schedule; Number of toxic deaths over total number of mice per group (T/C), 1/7 at dose of 25 mg/kg; type: functional; details: Mus musculus, route intraperitoneal
[17] = Compound was evaluated for the antitumor activity against X5563 plasma cell myeloma for ip administration and days x10; Number of toxic deaths over total number of mice per group (T/C), 0/10 at dose of 25 mg/kg; type: functional; details: Mus musculus, route intraperitoneal
P388 = assay: Compound was evaluated for the antitumor activity against P-388 leukemia; Inactive; type: functional, cell-based; details: Mus musculus
Method in brief: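 P-388 leukaemia: DBA/2 mice were inoculated ip with 1 × 10^6 cells. Compounds were suspended in 2.5% Emulphor in 0.9% saline and given as indicated. Mean life span of treated groups was compared with controls.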

B16 = assay: Compound was evaluated for the antitumor activity against B-16 melanoma; Inactive; type: functional, cell-based; details: Mus musculus
[18] = Compound was evaluated for the antitumor activity against X5563 plasma cell myeloma for iv administration and days 4,8,12; Number of toxic deaths over total number of mice per group (T/C), 1/10 at dose of 50 mg/kg; type: functional; details: Mus musculus
6C3HED = assay: Compound was evaluated for the antitumor activity against 6C3HED lymphosarcoma for ip administration and daily x 8 schedule; Number of toxic deaths over total number of mice per group (T/C), 0/10 at dose of 35 mg/kg; type: functional; details: Mus musculus, route intraperitoneal
C-6 colon (Mus musculus) = assay: Compound was evaluated for the antitumor activity against C-6 colon for ip administration and days 4,8,12; Number of toxic deaths over total number of mice per group (T/C), 1/10 at dose of 50 mg/kg
[19] = Compound was evaluated for the antitumor activity against X5563 plasma cell myeloma for po administration and daily x 10 schedule; Number of toxic deaths over total number of mice per group (T/C), 0/10 at dose of 50 mg/kg; type: functional; details: Mus musculus
X5563 [20] = assay: Compound was tested in vivo for inhibition of tumor growth of X5,563 myeloma at dose of 5 mg/kg; Number of toxic deaths over total number of mice per group (T/C), 4/10; type: functional; details: Mus musculus
X5563 [21] = assay: Compound was tested in vivo for inhibition of tumor growth of X5,563 myeloma at dose of 70 mg/kg; Number of toxic deaths over total number of mice per group (T/C), 9/10; type: functional; details: Mus musculus
X5563 [22] = assay: Compound was tested in vivo for inhibition of tumor growth of X5,563 myeloma at dose of 50 mg/kg; Number of toxic deaths over total number of mice per group (T/C), 1/10; type: functional; details: Mus musculus

Compound: CCCCCCCCCCCCCCC(COP(=O)([O-])OCC[N+](C)(C)C)OCC (centres undefined)
- IC50 (CCRF-CEM): 5.4 µg/mL (≈ 12 µM)
- inhibition in vivo at 17 mg/kg (X5563 [1]): 7%
- inhibition in vivo at 35 mg/kg (X5563 [2]): 80%
- inhibition in vivo at 25 mg/kg (X5563 [3]): 17%

Compound: CCCCC/C=C\C/C=C\CCCCCCCC(COP(=O)([O-])OCC[N+](C)(C)C)OCC (centres undefined)
- IC50 (CCRF-CEM): 6 µg/mL (≈ 12.3 µM)
- inhibition in vivo at 70 mg/kg (X5563 [4]): 31%

Compound: CCCCCCCCCCCCCCCCCC[C@@H](O)COP(=O)([O-])OCC[N+](C)(C)C
- IC50 (CCRF-CEM): > 20 µg/mL

Compound: CCCCCCC(COP(=O)([O-])OCC[N+](C)(C)C)OCC (centres undefined)
- Macrophage cytotoxicity (Mus musculus [5]): 0%
- inhibition in vivo at 17 mg/kg (X5563 [6]): 17%
- inhibition in vivo at 35 mg/kg (X5563 [7]): 17%
- IC50 (CCRF-CEM): > 200 µg/mL
- inhibition in vivo at 25 mg/kg (X5563 [8]): 16%
- Macrophage cytotoxicity (Mus musculus [9]): 0%
- Macrophage cytotoxicity (Mus musculus [10]): 0%

Compound: CCCCCCCCCCCCCCCCCCC(COP(=O)([O-])OCC[N+](C)(C)C)OC (centres undefined)
- IC50 (CCRF-CEM): 1.5 µg/mL (≈ 3.04 µM)

Compound: CCCCCCCCCCC(COP(=O)([O-])OCC[N+](C)(C)C)OCC (centres undefined)
- Macrophage cytotoxicity (Mus musculus [5]): 2%
- IC50 (CCRF-CEM): 55 µg/mL (≈ 139 µM)
- inhibition in vivo at 25 mg/kg (X5563 [11]): 39%
- inhibition in vivo at 35 mg/kg (X5563 [12]): 45%
- Macrophage cytotoxicity (Mus musculus [9]): 1%
- inhibition in vivo at 17 mg/kg (X5563 [13]): 41%
- Macrophage cytotoxicity (Mus musculus [10]): 32%

Compound: CCCCCCCCCCCCCCCCCC[C@H](COP(=O)([O-])OCC[N+](C)(C)C)OC(C)=O
- Macrophage cytotoxicity (Mus musculus [5]): 0%
- inhibition in vivo at 17 mg/kg (X5563 [6]): 57%
- IC50 (CCRF-CEM): 0.9 µg/mL (≈ 1.73 µM)
- inhibition in vivo at 35 mg/kg [14]: 68%
- inhibition in vivo at 50 mg/kg (X5563 [15]): 100%
- inhibition in vivo at 25 mg/kg (X5563 [3]): 39%
- Macrophage cytotoxicity (Mus musculus [9]): 0%
- Macrophage cytotoxicity (Mus musculus [10]): 23%

Compound: CCCCCCCCCCCCCCCCCCC(COP(=O)([O-])OCC[N+](C)(C)C)OCC (centres undefined)
- Macrophage cytotoxicity (Mus musculus [5]): 37%
- inhibition in vivo at 25 mg/kg (X5563 [16]): 80%
- inhibition in vivo at 17 mg/kg (X5563 [6]): 65%
- Inhibition (M-5): 22%
- IC50 (CCRF-CEM): 0.8 µg/mL (≈ 1.58 µM)
- inhibition in vivo at 35 mg/kg (X5563 [2]): 95%
- inhibition in vivo at 17 mg/kg (C6): 56%
- inhibition in vivo at 25 mg/kg (C3H): 37%
- inhibition in vivo at 25 mg/kg (AC755): 42%
- Macrophage cytotoxicity (Mus musculus [9]): 1%
- inhibition in vivo at 25 mg/kg [17]: 77%
- inhibition (P388): inactive
- inhibition (B16): inactive
- inhibition in vivo at 50 mg/kg [18]: 43%
- inhibition in vivo at 35 mg/kg (6C3HED): 85%
- inhibition in vivo at 50 mg/kg (C-6 colon (Mus musculus)): 31%
- inhibition in vivo at 50 mg/kg [19]: 56%
- Macrophage cytotoxicity (Mus musculus [10]): 29%

Compound: CCCCCCCCCCCCCCCCCCCCCCCC(COP(=O)([O-])OCC[N+](C)(C)C)OCC (centres undefined)
- Macrophage cytotoxicity (Mus musculus [5]): 2%
- Macrophage cytotoxicity (Mus musculus [9]): 0%
- Macrophage cytotoxicity (Mus musculus [10]): 0%

Compound: CCCCCCCCCCCCCCCCOC[C@H](COP(=O)([O-])OCC[N+](C)(C)C)OCC
- Macrophage cytotoxicity (Mus musculus [5]): 5%
- IC50 (CCRF-CEM): 2.9 µg/mL (≈ 5.69 µM)
- inhibition in vivo at 5 mg/kg (X5563 [20]): 18%
- Macrophage cytotoxicity (Mus musculus [9]): 4%
- Macrophage cytotoxicity (Mus musculus [10]): 31%

Compound: CCCCCCCC/C=C\CCCCCCCC(COP(=O)([O-])OCC[N+](C)(C)C)OCC (centres undefined)
- IC50 (CCRF-CEM): 1.6 µg/mL (≈ 3.25 µM)
- inhibition in vivo at 70 mg/kg (X5563 [21]): 67%
- inhibition in vivo at 50 mg/kg (X5563 [22]): 47%

Source: ChEMBL document CHEMBL1123384, “Studies of the antitumor activity of (2-alkoxyalkyl)- and (2-alkoxyalkenyl)phosphocholines” (J Med Chem, 1986)
